pEC50: −log10 of the molar value. Read-outs that look alike come from different tables or passages of the source.
Legend:
[1] = molecular target: T1, Aurora A (Homo sapiens, UniProt O14965, T287D); assay: In vitro kinase assay with purified Aurora A protein; format: biochemical; conditions: structure-activity comparison
T1 sequence (O14965 123-390 T287D): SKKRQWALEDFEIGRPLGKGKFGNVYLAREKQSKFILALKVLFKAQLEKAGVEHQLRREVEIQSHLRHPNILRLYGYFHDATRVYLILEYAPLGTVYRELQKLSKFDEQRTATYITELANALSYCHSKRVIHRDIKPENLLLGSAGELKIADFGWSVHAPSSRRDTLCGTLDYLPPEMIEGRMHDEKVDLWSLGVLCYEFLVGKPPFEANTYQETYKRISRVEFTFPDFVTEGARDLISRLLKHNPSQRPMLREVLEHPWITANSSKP

[2] = tested on: MYCN; assay: Immunoblot of MYCN protein in SK-N-BE; format: cell-based; conditions: SK-N-BE(2) cells, 1 μM, 24 hr
[3] = tested on: SK-N-BE(2) MYCN-amplified neuroblastoma cells; assay: CyQUANT viability assay, 72 hr, SK-N-BE; format: cell-based; conditions: read-out: cellular EC50 at 72 hr
[4] = tested on: Kelly MYCN-amplified neuroblastoma cells; assay: CyQUANT viability assay, 72 hr, Kelly; format: cell-based; conditions: read-out: cellular EC50 at 72 hr
[5] = Pharmacokinetic study in mice; format: in vivo
In short: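 Test compound formulated at 20 mg/ml in 7.5% DMSO / 92.5% PEG300 and given to mice. Compound levels determined by LC-MS/MS.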

[6] = tested on: MYCN-amplified SMS-KCN xenografts; assay: MYCN-amplified SMS-KCN neuroblastoma xenograft; format: in vivo, mice; conditions: 60 mg/kg for 2 days
In short: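 NOD scid gamma mice received 10⁶ SMS-KCN cells in growth media with 50% Geltrex, implanted into the renal capsule. Tumors were palpable at 21 days post implantation. Mice were then dosed at 60 mg/kg for two days, and tumors were harvested and flash frozen. MYCN protein was measured by immunoblot and compared by two-tailed Student's t-test (mean ± SEM).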

[7] = tested on: MYCN-expressing SHH-subtype medulloblastoma allograft; assay: SHH-subtype medulloblastoma subcutaneous allograft; format: in vivo, mice; conditions: 25 mg/kg twice per week
In short: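 Homozygous nu/nu mice carried flank subcutaneous allografts of SHH-subtype MYCN-expressing medulloblastoma (10⁶ cells per mouse). Dosing began at 25 mm³ tumor volume (~14 days): vehicle (5% DMSO in PEG300; n=6) or 25 mg/kg (formulated at 7.5 mg/ml; n=4), intraperitoneally twice weekly for up to three weeks. Endpoint was 2.0 cm maximum tumor length. Tumor burden compared by two-tailed t-test, survival by log-rank test.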

[8] = tested on: SK-N-BE(2) cells; assay: Cell cycle by flow cytometry; format: cell-based
In short: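 SK-N-BE(2) cells in RPMI with 10% FBS, exposed to test compound for the stated time. EdU pulse before harvest: 2 hours per methods, 1 hr in the 6 hr, 1 μM experiment. Detection used the Click-iT EdU flow kit plus propidium iodide staining, read on a FACSCalibur. Gating was done in Cytobank.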

[9] = molecular target: T2, MYCN-Aurora A complex (Homo sapiens, UniProt O14965); assay: MYCN immunoprecipitation; format: cell-based; conditions: for dissociation of the MYCN-Aurora A complex: IMR32 cells, 2 hr drug, MG-132 4 hr
T2 sequence (O14965 1-403): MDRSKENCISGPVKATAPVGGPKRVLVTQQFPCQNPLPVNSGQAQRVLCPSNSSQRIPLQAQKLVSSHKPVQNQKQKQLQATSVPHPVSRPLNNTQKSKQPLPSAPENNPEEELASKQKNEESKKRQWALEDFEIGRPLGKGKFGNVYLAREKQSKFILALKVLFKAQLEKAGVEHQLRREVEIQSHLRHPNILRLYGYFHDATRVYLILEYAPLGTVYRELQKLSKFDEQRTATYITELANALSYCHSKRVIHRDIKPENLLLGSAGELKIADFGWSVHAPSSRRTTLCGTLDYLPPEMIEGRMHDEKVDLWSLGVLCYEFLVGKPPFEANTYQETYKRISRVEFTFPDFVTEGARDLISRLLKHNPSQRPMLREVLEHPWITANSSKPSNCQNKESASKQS

[10] = tested on: panel 169 distinct tumor-derived cell lines; assay: Screen of 169 tumor-derived cell lines; format: cell-based; conditions: for susceptibility of MYCN-amplified versus non-amplified cell lines: 93 lines with MYCN copy number
[11] = tested on: GFP- and MYCN-transduced SH-EP neuroblastoma cells; assay: Viability of SHEP cells transduced with MYCN or GFP, 72 hr; format: cell-based; conditions: MYCN- vs GFP-transduced SH-EP
[12] = tested on: MYCN; assay: Immunoblot of MYCN in SHEP cells expressing MYCN WT or T58A/S62A; format: cell-based; conditions: 24 hr; for wild-type MYCN protein level: SHEP MYCN WT
[13] = tested on: MYCN and p-Histone H3; assay: Immunoblot screen of MYCN and p-H3 in Kelly cells; format: cell-based; conditions: 1 μM, 24 hr
In short: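 Kelly cells in RPMI with 10% FBS, given one of 32 compounds at 1 μM for 24 hr. Lysis in Cell Signaling buffer with 1% SDS, then sonication and boiling in LDS sample buffer. Immunoblots probed for MYCN, Histone H3, P-Histone H3 (S10), Aurora A and GAPDH. Bands quantified by densitometry and expressed as percent of untreated control.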

[14] = same dose (20 mg/kg); ref Carol et al., 2011; cited from earlier work
[15] = CD532 1 μM 4 hr, MLN8237 0.1 μM 4 hr, JQ1 2 μM 24 hr

Row | SMILES | cell-free potency against Aurora A relative to CD532 [1] | efficacy against MYCN (MYCN loss) relative to CD532 [2] | cell cycle effect ([8]; 1 μM, 4 or 6 hr) | cell cycle effect [8, 15] | dissociation of the MYCN-Aurora A complex [9] | susceptibility of MYCN-amplified versus non-amplified cell lines [10] | wild-type MYCN protein level [12] | Histone H3 phosphorylation [13] | MYCN protein level [13] | other results
1 | Cc1cc(Nc2cc(C3CCCC3)[nH]n2)nc(Nc2ccc(NC(=O)Nc3cccc(C(F)(F)F)c3)cc2)n1 [CD15] | maintained | maintained | – | – | – | – | – | – | – | –
2 | O=C(Nc1ccccc1)Nc1ccc(Nc2nccc(Nc3cc(C4CCCC4)[nH]n3)n2)cc1 [CD25] | retained potency | less effective than CD532 | – | – | – | – | – | – | – | –
3 | O=C(Nc1ccc(Nc2nccc(Nc3cc(C4CCCC4)[nH]n3)n2)cc1)Nc1cccc(C(F)(F)F)c1 [CD532] | – | – | potent loss of S-phase entry | rapid and potent loss of S-phase | dose-dependent and complete dissociation | significantly more susceptible | dose-dependently decreased | – | – | pEC50 [3]: 6.65; pEC50 [4]: 6.83; serum half-life [5]: ~ 1.5 hr; AUC0-24 ([5]; 20 mg/kg): 27 µM·h; MYCN protein level in xenograft tumors [6]: decreased levels of MYCN protein; tolerability of dosing regimen [7]: without obvious short or long-term toxicity or weight loss; MYCN levels in tumors ([7]; intraperitoneal): substantially reduced MYCN levels; survival ([7]; intraperitoneal): extended survival; tumor burden ([7]; intraperitoneal): reduced tumor burden; MYCN-MAX binding ([9]; specificity control): did not affect; EC50s in cell line panel ([10]; most cell lines): nanomolar range; effect of MYCN transduction on sensitivity [11]: conferred sensitivity; MYCN T58A/S62A protein degradation ([12]; SHEP MYCN T58A/S62A): less effective
4 | Cc1sc2c(c1C)C(c1ccc(Cl)cc1)=N[C@@H](CC(=O)OC(C)(C)C)c1nnc(C)n1-2 [JQ1, reference compound] | – | – | – | downregulation of MYCN, blockade of S-phase entry, and accumulation of cells in G0/G1 | – | significantly more susceptible | – | – | – | –
5 | COc1cc(Nc2ncc3c(n2)-c2ccc(Cl)cc2C(c2c(F)cccc2OC)=NC3)ccc1C(=O)O [MLN8237] | – | – | G2/M arrest | accumulation of cells in G2 and M phase | only modestly disrupted | – | – | blocked Histone H3 phosphorylation | very modest effects | AUC0-24 [14]: 78.4 µM·h
6 | Cc1cc(Nc2cc(N3CCN(C)CC3)nc(Sc3ccc(NC(=O)C4CC4)cc3)n2)[nH]n1 [VX-680] | – | – | G2/M arrest | – | – | – | little effect | blocked Histone H3 phosphorylation | very modest effects | –
